Laboratory results taken from paper PMC9305466 (British Journal of Clinical Pharmacology, 2022).

Tests used:
[1] = test system: subjects with rheumatoid arthritis (RA); assay: Exposure-safety analysis; assay type: in vivo, human; settings: up to week 52; for exposures (AUC0‐24) by presence or absence of the five most frequent TEAEs: nausea, nasopharyngitis, upper respiratory tract infection, headache, hypertension
In short: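 Individual parent and metabolite exposures came from population PK models and were analysed separately for each analyte. Data were pooled from all five studies across all doses. Data collected after rerandomization and a switch of treatment group were excluded. Exposures were compared between subjects with and without each event (serious TEAEs, serious infections). Cmax was also evaluated.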

JAK1 = settings: GS‐829845 vs filgotinib; cited from earlier work
[2] = phase 1 studies; cited from earlier work
[3] = cited from earlier work; for effect of moderate hepatic impairment on exposure (AUC and C max): compared with matched healthy controls
[4] = test system: JAK1‐related interleukin‐6 (IL‐6)‐induced phosphorylated signal transducer and activator of transcription 1 (pSTAT1); settings: cited from earlier work
[5] = test system: subjects with moderately to severely active rheumatoid arthritis (RA); assay: Exposure-efficacy analysis; assay type: in vivo, human; settings: week 12; filgotinib 100 mg group
In short: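 Individual exposures came from population PK models (nonlinear mixed-effects), built separately for parent and active metabolite. Parent and metabolite exposures were combined as AUCeff, weighted by relative JAK1 inhibition potency. Data were pooled from 3 phase 3 and 2 phase 2 studies: dosed subjects with ≥1 PopPK parameter, plus placebo at week 12. Binary response was fit by nonlinear logistic (Emax on logit) regression, with Clopper-Pearson binomial CIs.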

Row | SMILES | exposures (AUC0‐24) by presence or absence of the five most frequent TEAEs [1] | serious TEAEs and serious infections against exposures [1] | potency relative to the parent (JAK1 preferential inhibitor), fold less potent (JAK1) | half‐life [2] | exposure in elderly subjects (≥75 years) compared with younger subjects [3] [fold] | exposure in subjects with severe renal impairment (RI), fold higher [3] [fold] | effect of moderate hepatic impairment on exposure (AUC and C max) [3] | maximum inhibition of pSTAT1 ([4]; plateaued at or above 200 mg total daily dose) | intermediate inhibition of pSTAT1 ([4]; total daily dose of 100 mg) | ACR20 response rate [5]
1 | Nc1nc2cccc(-c3ccc(CN4CCS(=O)(=O)CC4)cc3)n2n1 [GS‐829845] | similar | no exposure‐driven patterns were present | approximately 10 fold | approximately 19 hours | 1.33 | 2.74 | no clinically relevant effect |  |  | 
2 | O=C(Nc1nc2cccc(-c3ccc(CN4CCS(=O)(=O)CC4)cc3)n2n1)C1CC1 [filgotinib] | similar | no exposure‐driven patterns were present |  | ~7 h | 1.45 | 1.54 | no clinically relevant effect | ~ 78% | ~ 47% | approximately 70%
